Source: ChEMBL document CHEMBL3593173, “Discovery of novel N-(5-(tert-butyl)isoxazol-3-yl)-N'-phenylurea analogs as potent FLT3 inhibitors and evaluation of their activity against acute myeloid leukemia in vitro and in vivo” (Bioorg Med Chem, 2015)
pIC50: −log10 of the molar value. Values after ≈ are worked out from the molar mass of the structure shown. One block for each compound: values may come before it. Active and inactive are the calls of the source. The calls are words filed in the database; no cut-off is given here.

Legend:
[1] = system: MV4-11; test: Cytotoxicity against human MV4-11 cells incubated for 72 hrs by MTT assay; assay type: functional, cell-based; conditions: MV4-11, 72 h
In short: (§1)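 Leukemia cells were grown with 10% FBS at 37 °C in 5% CO₂; MV4-11 was kept in IMDM. Cells were seeded at 1–4 × 10⁴ per well, and an equal volume of medium containing increasing inhibitor concentrations was added. MTT was added for 2–4 h, formazan was dissolved in DMSO, and OD was read at 570 nm to derive IC50.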

[2] = Solubility in SPSS; assay type: physicochemical
[3] = system: MV4-11; test: Induction of apoptosis in human MV4-11 cells assessed as late apoptotic cells level at 10 nM incubated for 48 hrs by Annexin V-FITC labeling based flow cytometry (reference value: 6.61%); assay type: functional
[4] = system: MV4-11; test: Inhibition of cell proliferation of FLT3-ITD bearing human MV4-11 cells xenografted in NOD-SCID mouse assessed as reduction in Ki67-positive cells in tumor tissues at 60 mg/kg/day, po qd for 7 days by immunohistochemistry; assay type: functional, organism-based
In short: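 NOD-SCID mice bearing subcutaneous MV4-11 xenografts were dosed at 60 mg/kg/d by oral gavage, once daily. Tumors were harvested 7 days later. Proliferation was scored by Ki67 immunostaining and apoptosis by TUNEL staining.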

[5] = system: Jurkat; test: Growth inhibition of human Jurkat cells incubated for 72 hrs by MTT assay; assay type: functional, cell-based; in short: as §1
[6] = system: MV4-11; test: Induction of apoptosis in human MV4-11 cells assessed as viable cells at 1 nM incubated for 48 hrs by Annexin V-FITC labeling based flow cytometry (reference value: 86.1%); assay type: functional; conditions: MV4-11, 48 h, read-out: Activity
[7] = Clearance in Sprague-Dawley rat at 30 mg/kg, po after 15 mins to 24 hrs by HPLC method; assay type: ADME, organism-based; conditions: in vivo
In short: (§2)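 Sprague–Dawley rats (n = 3) fasted overnight, then given a single 30 mg/kg oral gavage dose in 25% PEG400, 5% DMSO and 70% distilled water. Heparinized blood was drawn at 15 min, 30 min, 1, 2, 4, 6, 12 and 24 h, and plasma was separated by centrifugation. Plasma levels were measured by liquid–liquid extraction and HPLC.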

[8] = system: MV4-11; test: Induction of apoptosis in human MV4-11 cells assessed as necrotic cells level at 10 nM incubated for 48 hrs by Annexin V-FITC labeling based flow cytometry (reference value: 3.76%); assay type: functional
[9] = system: MV4-11; test: Antitumor activity against FLT3-ITD bearing human MV4-11 cells xenografted in NOD-SCID mouse assessed as tumor growth inhibition at 10 mg/kg/day, po; assay type: functional; conditions: MV4-11, po, read-out: TGI
In short: (§3)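 MV4-11 cells in exponential growth were washed three times in serum-free medium, resuspended at 1 × 10⁸ cells/mL and injected subcutaneously into NOD-SCID mice aged 5–6 weeks. At 100–200 mm³, tumors were randomized into 4 groups of 6. Dosing was 10, 30 or 60 mg/kg/d, or vehicle (25% PEG400 plus 5% DMSO in water), by oral gavage once daily. Tumor volume was measured every 3 days, and body weight and toxicity signs were monitored.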

[10] = system: MV4-11; test: Antitumor activity against FLT3-ITD bearing human MV4-11 cells xenografted in NOD-SCID mouse assessed as tumor growth inhibition at 30 mg/kg/day, po; assay type: functional; conditions: MV4-11, po, read-out: TGI; in short: as §3
[11] = system: MV4-11; test: Induction of apoptosis in human MV4-11 cells assessed as late apoptotic cells level at 1 nM incubated for 48 hrs by Annexin V-FITC labeling based flow cytometry (reference value: 6.61%); assay type: functional
[12] = Solubility in water; assay type: physicochemical
[13] = system: THP-1; test: Growth inhibition of human THP1 cells incubated for 72 hrs by MTT assay; assay type: functional, cell-based; conditions: THP-1, 72 h; in short: as §1
[14] = system: A549; test: Growth inhibition of human A549 cells incubated for 72 hrs by MTT assay; assay type: functional, cell-based; conditions: A549, 72 h
In short: (§4)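 Non-leukemia lines were grown in RPMI 1640 or DMEM with 10% FBS at 37 °C in 5% CO₂. Cells were seeded at 2–5 × 10³ per well and incubated 24 h, then treated with diluted inhibitors for 72 h. MTT was added for 2–4 h, formazan was dissolved in DMSO, and OD was read at 570 nm to derive IC50.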

[15] = system: Rattus norvegicus; test: Volume of distribution at steady state in Sprague-Dawley rat at 30 mg/kg, po after 15 mins to 24 hrs by HPLC method; assay type: ADME, organism-based; conditions: in vivo; in short: as §2
[16] = Growth inhibition of human A875 cells incubated for 72 hrs by MTT assay; assay type: functional, cell-based; conditions: A875, 72 h; in short: as §4
[17] = Cmax in Sprague-Dawley rat at 30 mg/kg, po after 15 mins to 24 hrs by HPLC method; assay type: ADME, organism-based; set-up: dose 30 mg/kg, route oral; conditions: in vivo; in short: as §2
[18] = system: HCT-116; test: Growth inhibition of human HCT116 cells incubated for 72 hrs by MTT assay; assay type: functional, cell-based; conditions: HCT-116, 72 h; in short: as §4
[19] = system: MV4-11; test: Induction of apoptosis in human MV4-11 cells incubated for 48 hrs by Annexin V-FITC labeling based flow cytometry; assay type: functional, cell-based
[20] = system: MV4-11; test: Induction of apoptosis in human MV4-11 cells assessed as viable cells at 100 nM incubated for 48 hrs by Annexin V-FITC labeling based flow cytometry (reference value: 86.1%); assay type: functional; conditions: MV4-11, 48 h, read-out: Activity
[21] = system: MV4-11; test: Induction of apoptosis in human MV4-11 cells assessed as early apoptotic cells level at 10 nM incubated for 48 hrs by Annexin V-FITC labeling based flow cytometry (reference value: 3.54%); assay type: functional
[22] = system: MV4-11; test: Induction of apoptosis in human MV4-11 cells assessed as early apoptotic cells level at 1 nM incubated for 48 hrs by Annexin V-FITC labeling based flow cytometry (reference value: 3.54%); assay type: functional
[23] = system: MV4-11; test: Induction of apoptosis in human MV4-11 cells assessed as late apoptotic cells level at 100 nM incubated for 48 hrs by Annexin V-FITC labeling based flow cytometry (reference value: 6.61%); assay type: functional
[24] = system: Mus musculus; test: Toxicity in FLT3-ITD bearing human MV4-11 cells xenografted NOD-SCID mouse assessed as induction of toxicity signs at 10 to 60 mg/kg/day, po; assay type: organism-based; conditions: in vivo; in short: as §3
[25] = system: U-937; test: Growth inhibition of human U937 cells incubated for 72 hrs by MTT assay; assay type: functional, cell-based; conditions: U-937, 72 h; in short: as §1
[26] = system: MCF7; test: Growth inhibition of human MCF7 cells incubated for 72 hrs by MTT assay; assay type: functional, cell-based; conditions: MCF7, 72 h; in short: as §4
[27] = system: MV4-11; test: Antitumor activity against FLT3-ITD bearing human MV4-11 cells xenografted in orally dosed NOD-SCID mouse assessed as tumor growth inhibition; assay type: functional, organism-based; in short: as §3
[28] = system: MV4-11; test: Induction of apoptosis in human MV4-11 cells assessed as early apoptotic cells level at 100 nM incubated for 48 hrs by Annexin V-FITC labeling based flow cytometry (reference value: 3.54%); assay type: functional
[29] = system: HepG2; test: Growth inhibition of human HepG2 cells incubated for 72 hrs by MTT assay; assay type: functional, cell-based; conditions: HepG2, 72 h; in short: as §4
[30] = system: Mus musculus; test: Toxicity in FLT3-ITD bearing human MV4-11 cells xenografted NOD-SCID mouse assessed as induction of body weight loss at 10 to 60 mg/kg/day, po; assay type: organism-based; conditions: in vivo; in short: as §3
[31] = Growth inhibition of human PANC1 cells incubated for 72 hrs by MTT assay; assay type: functional, cell-based; conditions: PANC-1, 72 h; in short: as §4
[32] = AUC (0 to 24 hrs) in Sprague-Dawley rat at 30 mg/kg, po after 15 mins to 24 hrs by HPLC method; assay type: ADME, organism-based; set-up: dose 30 mg/kg, time < 24 hr, route oral; conditions: in vivo; in short: as §2
[33] = system: MV4-11; test: Induction of apoptosis in human MV4-11 cells assessed as viable cells at 10 nM incubated for 48 hrs by Annexin V-FITC labeling based flow cytometry (reference value: 86.1%); assay type: functional; conditions: MV4-11, 48 h, read-out: Activity
[34] = system: MV4-11; test: Induction of apoptosis in human MV4-11 cells assessed as necrotic cells level at 100 nM incubated for 48 hrs by Annexin V-FITC labeling based flow cytometry (reference value: 3.76%); assay type: functional
[35] = Solubility in MeOH solution; assay type: physicochemical
[36] = system: MV4-11; test: Effect on FLT3 protein expression in human MV4-11 cells at 1 to 100 nM incubated for 2 hrs by Western blotting method; assay type: cell-based; conditions: mv4-11, 2 h, 0.1 µM
In short: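 MV4-11 cells were treated with increasing concentrations for 2 h at 37 °C, washed in ice-cold PBS and lysed in RIPA buffer with 1% protease cocktail. Lysates were cleared at 13,000 rpm for 15 min at 4 °C, run on 5–10% polyacrylamide gels and transferred to PVDF. Blots were probed with anti-FLT3, anti-p-FLT3 and anti-β-actin, then an HRP secondary antibody.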

[37] = system: K562; test: Growth inhibition of human K562 cells incubated for 72 hrs by MTT assay; assay type: functional, cell-based; conditions: K562, 72 h; in short: as §1
[38] = Solubility in PBS solution; assay type: physicochemical
[39] = system: MV4-11; test: Antitumor activity against FLT3-ITD bearing human MV4-11 cells xenografted in NOD-SCID mouse assessed as induction of complete tumor regression at 60 mg/kg/day, po; assay type: functional, organism-based; in short: as §3
[40] = system: U-251; test: Growth inhibition of human U251 cells incubated for 72 hrs by MTT assay; assay type: functional, cell-based; conditions: U-251, 72 h; in short: as §4
[41] = Apparent half life in Sprague-Dawley rat at 30 mg/kg, po after 15 mins to 24 hrs by HPLC method; assay type: ADME, organism-based; conditions: in vivo, read-out: t1/2(app) (converted); in short: as §2
[42] = system: MV4-11; test: Induction of apoptosis in human MV4-11 cells assessed as necrotic cells level at 1 nM incubated for 48 hrs by Annexin V-FITC labeling based flow cytometry (reference value: 3.76%); assay type: functional
[43] = system: MV4-11; test: Growth inhibition of FLT3-ITD bearing human MV4-11 cells incubated for 72 hrs by MTT assay; assay type: functional, cell-based; conditions: MV4-11, 72 h; in short: as §1
[44] = system: MV4-11; test: Induction of apoptosis in FLT3-ITD bearing human MV4-11 cells xenografted in NOD-SCID mouse at 60 mg/kg/day, po qd for 7 days by TUNEL assay
[45] = Solubility in EtOH solution; assay type: physicochemical

Compound: CC(C)(C)c1cc(NC(=O)Nc2ccc(-c3cn4c(Cl)cccc4n3)cc2)no1
pIC50 [1]: 7.25

Compound: CC(C)(C)c1cc(NC(=O)Nc2ccc(-c3cn4c(n3)sc3cc(OCCN5CCOCC5)ccc34)cc2)no1 [QUIZARTINIB]
pIC50 [1]: 9.17

solubility [2]: 1.47 µg/mL (≈ 3.63 µM)
pIC50 [5]: < 4.70
CL/F [7]: 33.5 mL/min/kg
solubility [12]: 304 µg/mL (≈ 749 µM)
pIC50 [13]: 5.47
pIC50 [14]: 5.25
Vdss [15]: 14.12 L/kg
Cmax [17]: 3290 ng/mL
pIC50 [18]: < 4.70
pIC50 [25]: < 4.70
pIC50 [26]: < 4.70
pIC50 [29]: < 4.70
AUC(0-t) at 24 h [32]: 14300 ng·h/mL
solubility [35]: 7460 µg/mL (≈ 18400 µM)
pIC50 [37]: < 4.70
solubility [38]: 36.6 µg/mL (≈ 90.3 µM)
pIC50 [40]: < 4.70
half-life [41]: 4.86 h
pIC50 [43]: 8.52
solubility [45]: 3150 µg/mL (≈ 7770 µM)
Compound: COc1ccn2cc(-c3ccc(NC(=O)Nc4cc(C(C)(C)C)on4)cc3)nc2c1
Activity [3]: 18.6%
inhibition [4]: Active
viability at 0.001 µM [6]: 78.7%
Activity [8]: 10.8%
inhibition in vivo at 10 mg/kg/day [9]: 51%
inhibition in vivo at 30 mg/kg/day [10]: 87%
Activity [11]: 12.1%
pIC50 [16]: < 4.70
Activity [19]: Dose-dependent effect
viability at 0.1 µM [20]: 54.8%
Activity [21]: 7.42%
Activity [22]: 3.86%
Activity [23]: 23%
Activity [24]: Non-toxic
TGI [27]: Dose-dependent effect
Activity [28]: 6.88%
Activity [30]: Non-toxic
pIC50 [31]: < 4.70
viability at 0.01 µM [33]: 63.2%
Activity [34]: 15.3%
Activity [36]: Non-toxic
Activity [39]: Active
Activity [42]: 5.34%
Activity [44]: Active
pIC50 [1]: 8.55

Compound: CC(C)(C)c1cc(NC(=O)Nc2ccc(-c3nc4ccccc4o3)cc2)no1
pIC50 [1]: 7.08

Compound: CC(C)(C)c1cc(NC(=O)Nc2ccc(-c3cn4cccc(Cl)c4n3)cc2)no1
pIC50 [1]: 6.45

Compound: CC(C)(C)c1cc(NC(=O)Nc2ccc(-c3cn4ccc(Cl)cc4n3)cc2)no1
pIC50 [1]: 8.23

Compound: CC(C)(C)c1cc(NC(=O)Nc2ccc(-c3cc4ccccc4s3)cc2)no1
pIC50 [1]: < 6.05
